The source made the active and inactive calls. The rule behind the calls is not given here.
Test system: C8161
Assay: Cytotoxicity against human C8161 cells assessed as decrease in cell viability at 100 uM after 24 hrs by MTT assay
Format: functional, cell-based
Procedure, shortened: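 Cells from breast cancer and melanoma lines were exposed to compound for 24 h and viability was read by MTT assay. A reference FAK inhibitor served as the control.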

| SMILES | Activity |
| --- | --- |
| Brc1ccc(C[N+]23CN4CN(CN(C4)C2)C3)cc1 | Active |
| O=S1(=O)N2CN3CCN(C2)CN1C3 | Active |

— ChEMBL document CHEMBL1140207, “A small molecule inhibitor, 1,2,4,5-benzenetetraamine tetrahydrochloride, targeting the y397 site of focal adhesion kinase decreases tumor growth” (J Med Chem, 2008)
